Results on seven molecules are retold here after ChEMBL document CHEMBL1144082, “Orizabins V-VIII, tetrasaccharide glycolipids from the Mexican scammony root (Ipomoea orizabensis)” (1999).

Converted amounts (≈) assume the structure as drawn. Where only a bound is given, the exact number is not on record here.

Holding throughout (format): functional
Experiment [1] can be described thus: Cytotoxicity against human SQC1 cells after 72 hrs by SRB method. Conditions: SQC1, 72 h, read-out: ED50 (the source's name). The method, boiled down: (§1)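 Cell lines kept in RPMI 1640 with 10% fetal bovine serum, 37 °C, 5% CO2, 100% humidity. Log-phase cells treated in triplicate with glycolipids over 0.16–20 μg/mL for 72 h at 37 °C, 5% CO2. Cell concentration determined by sulforhodamine B staining; ED50 taken as dose inhibiting 50% of control growth. Ellipticine as positive control.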
(In SRB staining, fixed cells bind dye roughly in proportion to their protein.)

Another experiment concerns OVCAR. Nature of the experiment: Cytotoxicity against human OVCAR cells after 72 hrs by SRB method. As to conditions: read-out: ED50 (the source's name). The method, boiled down: as §1
A further experiment deals with HCT-15. The experiment is described as follows: Cytotoxicity against human HCT-15 cells after 72 hrs by SRB method. Conditions: HCT-15, 72 h, read-out: ED50 (the source's name). In outline: as §1
The subject of the next experiment is KB. The experiment is described as follows: Cytotoxicity against human KB cells after 72 hrs by SRB method. Conditions: read-out: ED50 (the source's name). In outline: as §1

Consider `Cc1c2ccncc2c(C)c2c1[nH]c1ccccc12` [ELLIPTECINE], for which the EC50 in experiment [1] was 0.41 µg/mL (≈ 1.66 µM); in the experiment with OVCAR it was 0.58 µg/mL (≈ 2.35 µM); with HCT-15 it was 0.24 µg/mL (≈ 0.974 µM); in the experiment with KB it was 0.33 µg/mL (≈ 1.34 µM).

`CCCCC[C@H]1CCCCCCCCCC(=O)O[C@H]2[C@H](O)[C@@H](COC(=O)[C@H](C)[C@@H](C)O)O[C@@H](O[C@H]3[C@H](O1)O[C@H](C)[C@@H](O)[C@@H]3O)[C@@H]2O[C@@H]1O[C@@H](C)[C@H](O[C@@H]2O[C@H](C)[C@@H](O)[C@H](O)[C@H]2O)[C@@H](O)[C@H]1OC(=O)[C@@H](C)CC` [ORIZABIN VIII]: the EC50 was more than 15 µg/mL in experiment [1], more than 15 µg/mL in the experiment on OVCAR, more than 15 µg/mL with HCT-15 and 7 µg/mL (≈ 6.74 µM) in the experiment with KB.

Take `CCCCC[C@H]1CCCCCCCCCC(=O)O[C@@H]2[C@@H](O[C@@H]3O[C@H](C)[C@@H](O)[C@H](O)[C@H]3O)[C@H](C)O[C@@H](O[C@H]3[C@H](O[C@H]4[C@H](O1)O[C@H](C)[C@@H](O)[C@@H]4O)O[C@H](COC(=O)[C@H](C)[C@@H](C)O)[C@@H](O)[C@@H]3O)[C@@H]2OC(=O)[C@@H](C)CC` [ORIZABIN VII]: the EC50 in experiment [1] is more than 15 µg/mL; in the experiment with OVCAR, more than 15 µg/mL; with HCT-15, more than 15 µg/mL; in the experiment with KB, 7 µg/mL (≈ 6.74 µM).

As to `CCCCC[C@H]1CCCCCCCCCC(=O)O[C@@H]2[C@@H](O[C@@H]3O[C@H](C)[C@@H](O)[C@H](O)[C@H]3O)[C@H](C)O[C@@H](O[C@H]3[C@H](O[C@H]4[C@H](O1)O[C@H](C)[C@@H](O)[C@@H]4O)O[C@H](COC(=O)[C@@H](C)CC)[C@@H](O)[C@@H]3O)[C@@H]2OC(=O)[C@H](C)[C@@H](C)O` [ORIZABIN VI], the EC50 was more than 15 µg/mL in experiment [1], more than 15 µg/mL in the experiment on OVCAR, more than 15 µg/mL with HCT-15 and 7 µg/mL (≈ 6.74 µM) in the experiment on KB.

Consider `CCCCC[C@H]1CCCCCCCCCC(=O)O[C@@H]2[C@@H](O[C@@H]3O[C@H](C)[C@@H](OC(=O)[C@H](C)[C@@H](C)O)[C@H](O)[C@H]3O)[C@H](C)O[C@@H](O[C@H]3[C@H](O[C@H]4[C@H](O1)O[C@H](C)[C@@H](O)[C@@H]4O)O[C@H](CO)[C@@H](O)[C@@H]3O)[C@@H]2OC(=O)[C@@H](C)CC` [ORIZABIN V], for which the EC50 in experiment [1] is more than 15 µg/mL; with OVCAR it was more than 15 µg/mL; in the experiment on HCT-15, more than 15 µg/mL; with KB, 7 µg/mL (≈ 6.74 µM).

As to `CCCCC[C@H]1CCCCCCCCCC(=O)O[C@@H]2[C@@H](O[C@@H]3O[C@H](C)[C@@H](O)[C@H](O)[C@H]3O)[C@H](C)O[C@@H](O[C@H]3[C@H](O[C@H]4[C@H](O1)O[C@H](C)[C@@H](O)[C@@H]4O)O[C@H](CO)[C@@H](O)[C@@H]3O)[C@@H]2OC(=O)[C@@H](C)CC` [SCAMMONIN II], the EC50 in experiment [1] was more than 15 µg/mL; in the experiment on OVCAR it was more than 15 µg/mL; in the experiment with HCT-15, more than 15 µg/mL; in the experiment with KB it was 7 µg/mL (≈ 7.45 µM).

With `C/C=C(\C)C(=O)O[C@H]1[C@H](O)[C@@H](O)[C@H](O[C@@H]2[C@H]3OC(=O)CCCCCCCCC[C@H](CCCCC)O[C@@H]4O[C@H](C)[C@@H](O)[C@H](O)[C@H]4O[C@@H]4O[C@H](CO)[C@@H](O)[C@H](O)[C@H]4O[C@H](O[C@H]2C)[C@@H]3OC(=O)[C@@H](C)CC)O[C@@H]1C` [SCAMMONIN I], the EC50 in experiment [1] was more than 15 µg/mL; with OVCAR it was more than 15 µg/mL; in the experiment on HCT-15, more than 15 µg/mL; with KB it was 7 µg/mL (≈ 6.85 µM).
